Measured values: ChEMBL document CHEMBL4689842, “EUbOPEN Chemogenomics Library wave 1” (2021)

Test system: HEK-293T
Assay: Multiplex assay against HEK293T;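 on Population Tubulin-Different-Phenotype (%): share of the cells with healthy nuclei that show this phenotype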
Format: toxicity, cell-based
Conditions: human
Procedure, shortened: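 Tubulin, mitochondrial-mass and membrane-permeability phenotypes are per cents of healthy-nucleus cells. Cells were gated by CellPathfinder machine learning into Hoechst high-intensity objects or normal cells, normal cells into healthy, pyknosed or fragmented nuclei, and pyknosed cells into mitotic or apoptotic. Before that, live cells stained at seeding with Hoechst33342, BioTracker Green Microtubule Cytoskeleton Dye, MitoTracker Red and Annexin V Alexa Fluor 680 were imaged on a CQ1 microscope at 37°C and 5% CO2 after compound addition.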

[1] = 12 h, 1 µM, compound concentration 1 uM, replicate 1
[2] = 12 h, 1 µM, compound concentration 1 uM, replicate 2
[3] = 12 h, 10 µM, compound concentration 10 uM, replicate 1
[4] = 12 h, 10 µM, compound concentration 10 uM, replicate 2
[5] = 24 h, 1 µM, compound concentration 1 uM, replicate 1
[6] = 24 h, 1 µM, compound concentration 1 uM, replicate 2
[7] = 24 h, 10 µM, compound concentration 10 uM, replicate 1
[8] = 24 h, 10 µM, compound concentration 10 uM, replicate 2
[9] = 48 h, 1 µM, compound concentration 1 uM, replicate 1
[10] = 48 h, 1 µM, compound concentration 1 uM, replicate 2
[11] = 48 h, 10 µM, compound concentration 10 uM, replicate 1
[12] = 48 h, 10 µM, compound concentration 10 uM, replicate 2

## N#Cc1cnc(Nc2cc(NC[C@H]3CNCCO3)c(C(F)(F)F)cn2)cn1 [SRA-737]
[1]
  Population Apoptotic (%): 16%
  Population Fragmented Nuclei (%): 13%
  Population Healthy Nuclei (%): 66%
  Population Hoechst High Intensity Objects (%): 13%
  Population Membrane Permeable-Phenotype (%): 3%
  Population Mitochondria Different-Phenotype (%): 3%
  Population Mitotic Cells (%): 83%
  Population Normal (%): 86%
  Population Pyknosed Nuclei (%): 19%
  Population Tubulin-Different-Phenotype (%): 3%
  Total Cell Count: 617
[2]
  Population Apoptotic (%): 12%
  Population Fragmented Nuclei (%): 11%
  Population Healthy Nuclei (%): 84%
  Population Hoechst High Intensity Objects (%): 2%
  Population Membrane Permeable-Phenotype (%): 2%
  Population Mitochondria Different-Phenotype (%): 7%
  Population Mitotic Cells (%): 87%
  Population Normal (%): 97%
  Population Pyknosed Nuclei (%): 3%
  Population Tubulin-Different-Phenotype (%): 5%
  Total Cell Count: 2034
[3]
  Population Apoptotic (%): 20%
  Population Fragmented Nuclei (%): 10%
  Population Healthy Nuclei (%): 69%
  Population Hoechst High Intensity Objects (%): 14%
  Population Mitochondria Different-Phenotype (%): 6%
  Population Mitotic Cells (%): 79%
  Population Normal (%): 85%
  Population Pyknosed Nuclei (%): 20%
  Population Tubulin-Different-Phenotype (%): 5%
  Total Cell Count: 721
[4]
  Population Apoptotic (%): 13%
  Population Fragmented Nuclei (%): 6%
  Population Healthy Nuclei (%): 85%
  Population Hoechst High Intensity Objects (%): 3%
  Population Membrane Permeable-Phenotype (%): 2%
  Population Mitochondria Different-Phenotype (%): 16%
  Population Mitotic Cells (%): 86%
  Population Normal (%): 96%
  Population Pyknosed Nuclei (%): 8%
  Population Tubulin-Different-Phenotype (%): 16%
  Total Cell Count: 1376
[5]
  Population Apoptotic (%): 9%
  Population Fragmented Nuclei (%): 10%
  Population Healthy Nuclei (%): 77%
  Population Hoechst High Intensity Objects (%): 7%
  Population Membrane Permeable-Phenotype (%): 5%
  Population Mitochondria Different-Phenotype (%): 2%
  Population Mitotic Cells (%): 90%
  Population Normal (%): 92%
  Population Pyknosed Nuclei (%): 11%
  Population Tubulin-Different-Phenotype (%): 4%
  Total Cell Count: 740
[6]
  Population Apoptotic (%): 5%
  Population Fragmented Nuclei (%): 34%
  Population Healthy Nuclei (%): 63%
  Population Hoechst High Intensity Objects (%): 4%
  Population Membrane Permeable-Phenotype (%): 8%
  Population Mitochondria Different-Phenotype (%): 1%
  Population Mitotic Cells (%): 94%
  Population Normal (%): 95%
  Population Pyknosed Nuclei (%): 2%
  Population Tubulin-Different-Phenotype (%): 10%
  Total Cell Count: 3420
[7]
  Population Apoptotic (%): 25%
  Population Fragmented Nuclei (%): 10%
  Population Healthy Nuclei (%): 70%
  Population Hoechst High Intensity Objects (%): 10%
  Population Membrane Permeable-Phenotype (%): 4%
  Population Mitochondria Different-Phenotype (%): 6%
  Population Mitotic Cells (%): 75%
  Population Normal (%): 89%
  Population Pyknosed Nuclei (%): 18%
  Population Tubulin-Different-Phenotype (%): 15%
  Total Cell Count: 729
[8]
  Population Apoptotic (%): 21%
  Population Fragmented Nuclei (%): 12%
  Population Healthy Nuclei (%): 64%
  Population Hoechst High Intensity Objects (%): 8%
  Population Membrane Permeable-Phenotype (%): 7%
  Population Mitochondria Different-Phenotype (%): 17%
  Population Mitotic Cells (%): 78%
  Population Normal (%): 91%
  Population Pyknosed Nuclei (%): 22%
  Population Tubulin-Different-Phenotype (%): 44%
  Total Cell Count: 1254

## Cc1nc(Cc2cccc(C(F)(F)F)c2)sc1-c1ccc(C(N)=O)nc1 [TP-024n]
[1]
  Population Apoptotic (%): 41%
  Population Fragmented Nuclei (%): 7%
  Population Healthy Nuclei (%): 53%
  Population Hoechst High Intensity Objects (%): 14%
  Population Membrane Permeable-Phenotype (%): 2%
  Population Mitochondria Different-Phenotype (%): 65%
  Population Mitotic Cells (%): 58%
  Population Normal (%): 85%
  Population Pyknosed Nuclei (%): 39%
  Population Tubulin-Different-Phenotype (%): 41%
  Total Cell Count: 435
[2]
  Population Apoptotic (%): 10%
  Population Fragmented Nuclei (%): 2%
  Population Healthy Nuclei (%): 47%
  Population Hoechst High Intensity Objects (%): 5%
  Population Membrane Permeable-Phenotype (%): 9%
  Population Mitochondria Different-Phenotype (%): 22%
  Population Mitotic Cells (%): 89%
  Population Normal (%): 94%
  Population Pyknosed Nuclei (%): 50%
  Population Tubulin-Different-Phenotype (%): 26%
  Total Cell Count: 212
[3]
  Population Apoptotic (%): 50%
  Population Fragmented Nuclei (%): 11%
  Population Healthy Nuclei (%): 29%
  Population Hoechst High Intensity Objects (%): 12%
  Population Membrane Permeable-Phenotype (%): 0%
  Population Mitochondria Different-Phenotype (%): 91%
  Population Mitotic Cells (%): 49%
  Population Normal (%): 87%
  Population Pyknosed Nuclei (%): 59%
  Population Tubulin-Different-Phenotype (%): 59%
  Total Cell Count: 316
[4]
  Population Apoptotic (%): 25%
  Population Fragmented Nuclei (%): 8%
  Population Healthy Nuclei (%): 25%
  Population Hoechst High Intensity Objects (%): 9%
  Population Membrane Permeable-Phenotype (%): 6%
  Population Mitochondria Different-Phenotype (%): 66%
  Population Mitotic Cells (%): 75%
  Population Normal (%): 90%
  Population Pyknosed Nuclei (%): 65%
  Population Tubulin-Different-Phenotype (%): 30%
  Total Cell Count: 141
[5]
  Population Apoptotic (%): 49%
  Population Fragmented Nuclei (%): 9%
  Population Healthy Nuclei (%): 50%
  Population Hoechst High Intensity Objects (%): 11%
  Population Membrane Permeable-Phenotype (%): 2%
  Population Mitochondria Different-Phenotype (%): 55%
  Population Mitotic Cells (%): 50%
  Population Normal (%): 88%
  Population Pyknosed Nuclei (%): 40%
  Population Tubulin-Different-Phenotype (%): 28%
  Total Cell Count: 429
[6]
  Population Apoptotic (%): 19%
  Population Fragmented Nuclei (%): 4%
  Population Healthy Nuclei (%): 62%
  Population Hoechst High Intensity Objects (%): 2%
  Population Membrane Permeable-Phenotype (%): 5%
  Population Mitochondria Different-Phenotype (%): 24%
  Population Mitotic Cells (%): 80%
  Population Normal (%): 97%
  Population Pyknosed Nuclei (%): 33%
  Population Tubulin-Different-Phenotype (%): 36%
  Total Cell Count: 239
[7]
  Population Apoptotic (%): 51%
  Population Fragmented Nuclei (%): 11%
  Population Healthy Nuclei (%): 31%
  Population Hoechst High Intensity Objects (%): 17%
  Population Membrane Permeable-Phenotype (%): 3%
  Population Mitochondria Different-Phenotype (%): 86%
  Population Mitotic Cells (%): 48%
  Population Normal (%): 82%
  Population Pyknosed Nuclei (%): 57%
  Population Tubulin-Different-Phenotype (%): 52%
  Total Cell Count: 338
[8]
  Population Apoptotic (%): 36%
  Population Fragmented Nuclei (%): 10%
  Population Healthy Nuclei (%): 30%
  Population Hoechst High Intensity Objects (%): 10%
  Population Membrane Permeable-Phenotype (%): 2%
  Population Mitochondria Different-Phenotype (%): 65%
  Population Mitotic Cells (%): 63%
  Population Normal (%): 89%
  Population Pyknosed Nuclei (%): 59%
  Population Tubulin-Different-Phenotype (%): 50%
  Total Cell Count: 148
[9]
  Population Apoptotic (%): 32%
  Population Fragmented Nuclei (%): 12%
  Population Healthy Nuclei (%): 50%
  Population Hoechst High Intensity Objects (%): 9%
  Population Membrane Permeable-Phenotype (%): 4%
  Population Mitochondria Different-Phenotype (%): 25%
  Population Mitotic Cells (%): 67%
  Population Normal (%): 90%
  Population Pyknosed Nuclei (%): 37%
  Population Tubulin-Different-Phenotype (%): 25%
  Total Cell Count: 594
[10]
  Population Apoptotic (%): 17%
  Population Fragmented Nuclei (%): 5%
  Population Healthy Nuclei (%): 80%
  Population Hoechst High Intensity Objects (%): 2%
  Population Membrane Permeable-Phenotype (%): 5%
  Population Mitochondria Different-Phenotype (%): 5%
  Population Mitotic Cells (%): 82%
  Population Normal (%): 97%
  Population Pyknosed Nuclei (%): 13%
  Population Tubulin-Different-Phenotype (%): 19%
  Total Cell Count: 464
[11]
  Population Apoptotic (%): 53%
  Population Fragmented Nuclei (%): 18%
  Population Healthy Nuclei (%): 27%
  Population Hoechst High Intensity Objects (%): 12%
  Population Membrane Permeable-Phenotype (%): 2%
  Population Mitochondria Different-Phenotype (%): 69%
  Population Mitotic Cells (%): 46%
  Population Normal (%): 87%
  Population Pyknosed Nuclei (%): 53%
  Population Tubulin-Different-Phenotype (%): 42%
  Total Cell Count: 373
[12]
  Population Apoptotic (%): 46%
  Population Fragmented Nuclei (%): 10%
  Population Healthy Nuclei (%): 39%
  Population Hoechst High Intensity Objects (%): 5%
  Population Membrane Permeable-Phenotype (%): 6%
  Population Mitochondria Different-Phenotype (%): 54%
  Population Mitotic Cells (%): 53%
  Population Normal (%): 94%
  Population Pyknosed Nuclei (%): 50%
  Population Tubulin-Different-Phenotype (%): 60%
  Total Cell Count: 164
